In ChEMBL document CHEMBL1130393, “Antitumor agents. 178. Synthesis and biological evaluation of substituted 2-aryl-1,8-naphthyridin-4(1H)-ones as antitumor agents that inhibit tubulin polymerization” (J Med Chem, 1997):

Key:
HL-60 = experiment: In vitro antitumor activity against HL-60(TB) tumor cell lines; assay type: functional; conditions: Homo sapiens
Tumor Cell line = experiment: In vitro antitumor activity against NCI 's human tumor cell lines; assay type: functional; conditions: read-out: Average log GI50 (converted)
Method in brief: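 NCI in vitro screen of 60 human tumor cell lines. […] The value is calculated from all cell lines tested.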

MDA-N = experiment: In vitro antitumor activity against MDA-N tumor cell lines; assay type: functional; conditions: Homo sapiens
NCI-H460 = experiment: In vitro antitumor activity against NCI-H460 tumor cell lines; assay type: functional; conditions: Homo sapiens
OVCAR-3 = experiment: In vitro antitumor activity against OVCAR-3 tumor cell lines; assay type: functional; conditions: Homo sapiens
PC-3 = experiment: In vitro antitumor activity against PC-3 tumor cell lines; assay type: functional; conditions: Homo sapiens
SF-295 = experiment: In vitro antitumor activity against SF-295 tumor cell lines; assay type: functional; conditions: Homo sapiens
SK-MEL-5 = experiment: In vitro antitumor activity against SK-MEL-5 tumor cell lines; assay type: functional; conditions: Homo sapiens
U-251 = experiment: In vitro antitumor activity against U-251 tumor cell lines; assay type: functional; conditions: Homo sapiens
Tubulin = Tubulin (Bos taurus, UniProt Q6B856+Q862L2+Q862F3); experiment: Inhibition of tubulin polymerization; assay type: functional
HCT-116 = experiment: In vitro antitumor activity against HCT116 tumor cell lines; assay type: functional; conditions: Homo sapiens
MDA-MB-435 = experiment: In vitro antitumor activity against MDA-MB-435 NCI 's human tumor cell lines; assay type: functional
CAKI-1 = experiment: In vitro antitumor activity against CAKI-1 tumor cell lines; assay type: functional; conditions: Homo sapiens
Tubulin (Bos taurus) = Tubulin (Bos taurus) (UniProt Q6B856+Q862L2+Q862F3); experiment: Inhibition of radiolabeled colchicine binding to tubulin; assay type: protein assay; set-up: concentration or dose not given beside the values; conditions: concentration not given here
Method in brief: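 Measured by DEAE-cellulose filter binding. The 0.1 mL mixture held bovine brain tubulin 1.0 µM, 1.0 M monosodium glutamate (pH 6.6), 1 mM MgCl2, 0.1 mM GTP, 5.0 µM [3H]colchicine, 5% DMSO and inhibitor at 5.0 µM. It was incubated 20 min at 37 °C, filtered through two DEAE-cellulose papers, washed with water and counted by liquid scintillation.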

| SMILES | GI50 (HL-60) | GI50 (Tumor Cell line) | GI50 (MDA-N) | GI50 (NCI-H460) | GI50 (OVCAR-3) | GI50 (PC-3) | GI50 (SF-295) | GI50 (SK-MEL-5) | GI50 (U-251) | IC50 (Tubulin) | GI50 (HCT-116) | GI50 (MDA-MB-435) | GI50 (CAKI-1) | inhibition (Tubulin (Bos taurus)) |
| --- | --- | --- | --- | --- | --- | --- | --- | --- | --- | --- | --- | --- | --- | --- |
| Cc1cccc(-c2cc(O)c3c(C)cc(C)nc3n2)c1 | 12.9 µM | 38 µM | 20.9 µM | 44.7 µM | 30.2 µM | 31.6 µM | 64.6 µM | 34.7 µM | 53.7 µM | 2.3 µM | 17.8 µM | 20 µM | 56.2 µM |  |
| Cc1cnc2nc(-c3ccc4ccccc4c3)cc(O)c2c1 | 0.141 µM | 0.741 µM | 0.132 µM | 0.398 µM | 0.355 µM | 0.407 µM | 0.55 µM | 0.363 µM | 0.468 µM | 2.1 µM | 0.468 µM | 0.105 µM | 0.617 µM |  |
| Cc1ccc2c(O)cc(-c3ccc4ccccc4c3)nc2n1 | 1.78 µM | 4.57 µM | 1.95 µM | 3.8 µM | 3.63 µM | 2.63 µM | 3.8 µM | 3.31 µM | 4.57 µM | 5.1 µM | 3.98 µM | 1.58 µM | 5.37 µM |  |
| Oc1cc(-c2cccc3ccccc23)nc2ncccc12 | < 0.01 µM | 0.0355 µM | < 0.01 µM | 0.0389 µM | < 0.01 µM | 0.0178 µM | < 0.01 µM | < 0.01 µM | 0.0102 µM | 1.1 µM | < 0.01 µM | < 0.01 µM | 0.0151 µM |  |
| Cc1ccc2c(O)cc(-c3cccc4ccccc34)nc2n1 | < 0.01 µM | 0.0661 µM | < 0.01 µM | 0.0174 µM | < 0.01 µM | 0.0302 µM | 0.024 µM | 0.0138 µM | 0.0155 µM | 0.66 µM | < 0.01 µM | < 0.01 µM | 6.03 µM | 40% |
| Cc1cccc(-c2cc(O)c3c(C)ccnc3n2)c1 | 0.0182 µM | 0.0575 µM | 0.011 µM | 0.0363 µM | 0.0224 µM | 0.0331 µM | 0.0302 µM | 0.0339 µM | 0.0537 µM | 1.8 µM | 0.0468 µM | < 0.01 µM | 0.0537 µM |  |
| Oc1cc(-c2ccc3ccccc3c2)nc2ncccc12 | 1.82 µM | 8.13 µM | 1.66 µM | 3.8 µM | 8.32 µM | 10.5 µM | 9.12 µM | 3.47 µM | 4.37 µM | 14 µM | 3.8 µM | 1.78 µM | 5.62 µM |  |
| Cc1ccnc2nc(-c3cccc4ccccc34)cc(O)c12 | < 0.01 µM | 0.0355 µM | < 0.01 µM | < 0.01 µM | < 0.01 µM | 0.0199 µM | 0.0107 µM | < 0.01 µM | < 0.01 µM | 0.93 µM | < 0.01 µM | < 0.01 µM | 0.012 µM | 37% |
| Cc1cccc(-c2cc(O)c3ccc(C)nc3n2)c1 | 0.0269 µM | 0.0977 µM | 0.0316 µM | 0.0178 µM | 0.49 µM | 0.138 µM | 0.0603 µM | 0.126 µM | 0.2 µM | 1.9 µM | 0.12 µM | 0.0324 µM | 0.427 µM |  |
| Cc1cc(C)c2c(O)cc(-c3ccc4ccccc4c3)nc2n1 | 3.47 µM | 13.5 µM | 3.24 µM | 13.2 µM | 20 µM | 5.5 µM | 14.8 µM | 2.19 µM | 15.8 µM | > 40 µM | 12.6 µM | 2.95 µM | 51.3 µM |  |
